Test results from ChEMBL document CHEMBL1149362, “Diphenyl phosphonate inhibitors for the urokinase-type plasminogen activator: optimization of the P4 position” (J Med Chem, 2006).

What was measured:
[1] = molecular target: Coagulation factor X (Bos taurus) (UniProt P00743); test: (§1) Inhibition of bovine F10a at 250 uM
[2] = Inhibition of bovine trypsin; design: species or system Bos taurus
Outline: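 Bovine trypsin, approx. 5 mU, is preincubated with inhibitor for 15 min at 37 °C. BAPNA substrate is then added at 425 µM (Km 1 mM) in Tris pH 8.2. The pNA release rate is read at 405 nm, duplicate wells, and IC50 comes from a four-parameter logistic fit.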

Homo sapiens [3] = species: Homo sapiens; test: Selectivity index, IC50 for human plasmin/IC50 for human uPA
[4] = Selectivity index, IC50 for bovine trypsin/IC50 for human uPA
[5] = molecular target: Thrombin and urokinase-type plasminogen activator (Homo sapiens) (UniProt P00734+P00749); test: Selectivity index, IC50 for human thrombin/IC50 for human uPA; type: protein assay
Homo sapiens [6] = species: Homo sapiens; test: Selectivity index, IC50 for recombinant tPA/IC50 for human uPA
[7] = Selectivity index, IC50 for bovine F10a/IC50 for human uPA
Coagulation factor X [8] = molecular target: T1, Coagulation factor X (Bos taurus, UniProt P00743); test: Inhibition of bovine F10a
T1 sequence (P00743 41-180 limits assumed): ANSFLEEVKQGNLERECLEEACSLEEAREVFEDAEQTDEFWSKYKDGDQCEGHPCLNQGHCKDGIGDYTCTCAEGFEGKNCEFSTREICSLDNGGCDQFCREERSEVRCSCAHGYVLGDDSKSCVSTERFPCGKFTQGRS
T1 sequence (P00743 234-492 limits assumed): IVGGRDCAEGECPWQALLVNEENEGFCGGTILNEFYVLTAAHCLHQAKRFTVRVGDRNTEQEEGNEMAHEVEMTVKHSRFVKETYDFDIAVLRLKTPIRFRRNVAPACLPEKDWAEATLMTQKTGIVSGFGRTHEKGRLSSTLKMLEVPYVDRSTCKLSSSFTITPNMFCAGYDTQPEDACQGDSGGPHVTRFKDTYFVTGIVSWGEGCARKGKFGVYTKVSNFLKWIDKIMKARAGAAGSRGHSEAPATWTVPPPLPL

Plasminogen = Plasminogen (Homo sapiens, UniProt P00747); test: Inhibition of human plasmin
Plasminogen, sequence (P00747 97-580 limits assumed): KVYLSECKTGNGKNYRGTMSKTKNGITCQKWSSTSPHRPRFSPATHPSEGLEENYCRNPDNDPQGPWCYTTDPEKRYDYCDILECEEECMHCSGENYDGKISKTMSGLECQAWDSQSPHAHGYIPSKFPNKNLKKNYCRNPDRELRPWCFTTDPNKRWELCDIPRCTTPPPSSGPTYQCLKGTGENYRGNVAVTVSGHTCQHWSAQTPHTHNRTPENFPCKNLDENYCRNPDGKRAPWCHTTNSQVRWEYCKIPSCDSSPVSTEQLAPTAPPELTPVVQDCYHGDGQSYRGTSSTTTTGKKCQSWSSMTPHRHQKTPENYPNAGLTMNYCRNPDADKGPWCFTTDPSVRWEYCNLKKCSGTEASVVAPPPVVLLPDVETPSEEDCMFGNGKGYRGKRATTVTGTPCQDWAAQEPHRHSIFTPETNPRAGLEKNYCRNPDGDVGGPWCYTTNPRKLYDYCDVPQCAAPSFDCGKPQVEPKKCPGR
Plasminogen, sequence (P00747 581-810 limits assumed): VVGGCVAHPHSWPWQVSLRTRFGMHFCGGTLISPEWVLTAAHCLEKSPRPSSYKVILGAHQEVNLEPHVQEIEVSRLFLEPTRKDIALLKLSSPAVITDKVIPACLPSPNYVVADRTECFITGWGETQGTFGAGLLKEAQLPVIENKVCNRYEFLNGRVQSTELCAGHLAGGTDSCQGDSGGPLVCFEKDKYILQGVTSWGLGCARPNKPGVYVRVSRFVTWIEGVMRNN
Outline: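 Plasmin from human plasma, approx. 5 mU, in Tris pH 7.4, with a 15-min 37 °C inhibitor preincubation. […] Initial rate is read at 405 nm, in duplicate, and IC50 is obtained by four-parameter logistic fitting.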

[9] = molecular target: T2, Urokinase-type plasminogen activator (Homo sapiens, UniProt P00749); test: Inhibition of human uPA
[10] = molecular target: Tissue-type plasminogen activator (Homo sapiens, UniProt P00750); test: Inhibition of recombinant tPA
Tissue-type plasminogen activator, sequence (P00750 whole entry): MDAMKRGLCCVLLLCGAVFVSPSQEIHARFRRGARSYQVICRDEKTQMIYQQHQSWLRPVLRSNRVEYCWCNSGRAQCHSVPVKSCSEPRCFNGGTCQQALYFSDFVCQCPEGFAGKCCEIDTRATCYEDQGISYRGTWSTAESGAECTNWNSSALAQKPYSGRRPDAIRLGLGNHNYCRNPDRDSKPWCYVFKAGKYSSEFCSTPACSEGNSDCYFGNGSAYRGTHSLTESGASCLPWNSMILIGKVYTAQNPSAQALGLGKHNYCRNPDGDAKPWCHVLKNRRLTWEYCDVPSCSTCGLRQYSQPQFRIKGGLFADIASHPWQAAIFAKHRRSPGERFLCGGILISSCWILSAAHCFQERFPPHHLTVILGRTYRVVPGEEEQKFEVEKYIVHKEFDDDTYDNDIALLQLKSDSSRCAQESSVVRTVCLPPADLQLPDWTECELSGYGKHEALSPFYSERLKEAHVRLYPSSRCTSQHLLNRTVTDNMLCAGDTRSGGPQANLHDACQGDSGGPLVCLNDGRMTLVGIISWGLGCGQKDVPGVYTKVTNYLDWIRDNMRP
Outline: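 Recombinant tPA, approx. 5 mU, in Tris pH 8.3, is preincubated with inhibitor for 15 min at 37 °C. S-2288 is then added at 1.25 mM (Km 1 mM). Absorbance change is read at 405 nm, in duplicate, and IC50 comes from a four-parameter logistic fit.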

Prothrombin = Prothrombin (Homo sapiens, UniProt P00734); test: Inhibition of human thrombin
Outline: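 Thrombin from human plasma, approx. 5 mU, in Tris pH 8.3, with a 15-min 37 °C inhibitor preincubation. […] Initial rate is read at 405 nm, duplicates, and IC50 is obtained by four-parameter logistic fitting.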

[11] = molecular target: T2, Urokinase-type plasminogen activator; test: Inhibition of mouse uPA; conditions: target entry is the homologue from another species
Coagulation factor X [12] = molecular target: T1, Coagulation factor X; test: as §1
[13] = molecular target: Coagulation factor X (Bos taurus) (UniProt P00743); test: Inhibition of bovine F10a at 125 uM
[14] = Selectivity for mouse uPA over plasmin
[15] = Selectivity for mouse uPA over tPA

Coagulation factor X (Bos taurus), sequence (P00743 41-180 limits assumed): as the sequence (P00743 41-180 limits assumed) above
Coagulation factor X (Bos taurus), sequence (P00743 234-492 limits assumed): as the sequence (P00743 234-492 limits assumed) above

Row | SMILES | inhibition [1] | IC50 [2] | Selectivity index (Homo sapiens [3]) | Selectivity index [4] | Selectivity index [5] | Selectivity index (Homo sapiens [6]) | Selectivity index [7] | IC50 (Coagulation factor X [8]) | IC50 (Plasminogen) | IC50 [9] | IC50 [10] | IC50 (Prothrombin) | IC50 [11] | IC50 (Coagulation factor X [12]) | inhibition [13] | Selectivity ratio [14] | Selectivity ratio [15]
1 | Cc1cccc(C(=O)N[C@H](CO)C(=O)N[C@@H](C)C(=O)NC(Cc2ccc(NC(=N)N)cc2)P(=O)(Oc2ccccc2)Oc2ccccc2)c1 (stereo partly specified) | 56% | 160 nM | 1800 | 40 | 7700 | 4000 |  |  |  |  |  |  |  |  |  |  | 
2 | C[C@H](NC(=O)[C@@H](CO)NS(=O)(=O)c1cccc2ccccc12)C(=O)NC(Cc1ccc(NC(=N)N)cc1)P(=O)(Oc1ccccc1)Oc1ccccc1 (stereo partly specified) |  | 280 nM | 155 | 50 | 1000 | 760 | 16600 |  |  |  |  |  |  |  |  |  | 
3 | C[C@H](NC(=O)[C@@H](CO)NC(=O)OCc1ccccc1)C(=O)NC(CCCNC(=N)N)P(=O)(Oc1ccccc1)Oc1ccccc1 (stereo partly specified) |  |  |  |  |  |  |  | 65000 nM |  |  |  |  |  |  |  |  | 
4 | C[C@H](NC(=O)[C@@H](CO)NC(=O)c1cccs1)C(=O)NC(Cc1ccc(NC(=N)N)cc1)P(=O)(Oc1ccccc1)Oc1ccccc1 (stereo partly specified) |  |  | 1400 | 40 | 5000 | 1900 |  |  |  |  |  |  |  |  |  |  | 
5 | C[C@H](NC(=O)[C@@H](CO)NS(=O)(=O)c1ccc(Br)cc1)C(=O)NC(Cc1ccc(NC(=N)N)cc1)P(=O)(Oc1ccccc1)Oc1ccccc1 (stereo partly specified) |  | 240 nM | 136 | 36 | 451 | 560 | 9000 | 58000 nM | 900 nM | 6.6 nM | 3700 nM | 2980 nM |  |  |  |  | 
6 | COc1ccc(S(=O)(=O)N[C@H](CO)C(=O)N[C@@H](C)C(=O)NC(Cc2ccc(NC(=N)N)cc2)P(=O)(Oc2ccccc2)Oc2ccccc2)cc1 (stereo partly specified) |  | 360 nM | 293 | 60 | 288 | 740 | 19000 | 100000 nM | 1700 nM | 5.8 nM | 4300 nM | 1670 nM |  |  |  |  | 
7 | CC(=O)Nc1ccc(OP(=O)(Oc2ccc(NC(C)=O)cc2)C(Cc2ccc(N=C(N)N)cc2)NC(=O)[C@H](C)NC(=O)[C@@H](CO)NC(=O)OCc2ccccc2)cc1 (stereo partly specified) |  |  |  |  |  |  |  |  | 900 nM | 6.7 nM | 6400 nM | 1500 nM | 410 nM |  |  |  | 
8 | C[C@H](NC(=O)[C@@H](CO)NS(=O)(=O)c1ccc(C#N)cc1)C(=O)NC(Cc1ccc(N=C(N)N)cc1)P(=O)(Oc1ccccc1)Oc1ccccc1 (stereo partly specified) |  |  |  |  |  |  |  |  | 900 nM | 6.2 nM | 6600 nM | 7500 nM |  |  |  |  | 
9 | C[C@H](NC(=O)[C@@H](CO)NC(=O)c1ccccc1)C(=O)NC(Cc1ccc(N=C(N)N)cc1)P(=O)(Oc1ccccc1)Oc1ccccc1 (stereo partly specified) |  |  |  |  |  |  |  |  | 15000 nM | 5 nM | 15000 nM | 22000 nM |  |  |  |  | 
10 | C[C@H](NC(=O)[C@@H](CO)NC(=O)OCc1ccccc1)C(=O)NC(CCCN=C(N)N)P(=O)(Oc1ccccc1)Oc1ccccc1 (stereo partly specified) |  |  | 300 |  | 8 | 40 | 1100 |  |  |  |  |  |  |  |  |  | 
11 | C[C@H](NC(=O)[C@@H](CO)NS(=O)(=O)c1cccc2ccccc12)C(=O)NC(Cc1ccc(N=C(N)N)cc1)P(=O)(Oc1ccccc1)Oc1ccccc1 (stereo partly specified) |  |  |  |  |  |  |  | 96000 nM | 990 nM | 5.8 nM | 4400 nM | 6000 nM |  |  |  |  | 
12 | Cc1cccc(C(=O)N[C@H](CO)C(=O)N[C@@H](C)C(=O)NC(Cc2ccc(N=C(N)N)cc2)P(=O)(Oc2ccccc2)Oc2ccccc2)c1 (stereo partly specified) |  |  |  |  |  |  |  |  | 8000 nM | 4.4 nM | 18000 nM | 34000 nM |  |  |  |  | 
13 | C[C@H](NC(=O)[C@@H](CO)NC(=O)c1cccs1)C(=O)NC(Cc1ccc(N=C(N)N)cc1)P(=O)(Oc1ccccc1)Oc1ccccc1 (stereo partly specified) |  |  |  |  |  |  |  |  | 10000 nM | 6.9 nM | 13000 nM | 35000 nM |  | 250000 nM |  |  | 
14 | Cc1ccccc1C(=O)N[C@H](CO)C(=O)N[C@@H](C)C(=O)NC(Cc1ccc(NC(=N)N)cc1)P(=O)(Oc1ccccc1)Oc1ccccc1 (stereo partly specified) | 57% | 140 nM | 1400 | 30 | 3200 | 1100 |  |  | 7200 nM | 5 nM | 5500 nM | 15900 nM |  |  |  |  | 
15 | C[C@H](NC(=O)[C@@H](CO)NS(=O)(=O)c1cccs1)C(=O)NC(Cc1ccc(NC(=N)N)cc1)P(=O)(Oc1ccccc1)Oc1ccccc1 (stereo partly specified) | 68% | 98 nM | 1000 | 65 | 2800 | 2300 |  |  |  |  |  |  |  |  |  |  | 
16 | C[C@H](NC(=O)[C@@H](CO)NS(=O)(=O)c1ccc(C#N)cc1)C(=O)NC(Cc1ccc(NC(=N)N)cc1)P(=O)(Oc1ccccc1)Oc1ccccc1 (stereo partly specified) | 53% | 440 nM | 145 | 70 | 1200 | 1100 |  |  |  |  |  |  |  |  |  |  | 
17 | C[C@H](NC(=O)[C@@H](CO)NC(=O)c1ccccc1)C(=O)NC(Cc1ccc(NC(=N)N)cc1)P(=O)(Oc1ccccc1)Oc1ccccc1 (stereo partly specified) | 45% | 400 nM | 3000 | 80 | 5400 | 3000 |  |  |  |  |  |  |  |  |  |  | 
18 | C[C@H](NC(=O)[C@@H](CO)NS(=O)(=O)Cc1ccccc1)C(=O)NC(Cc1ccc(NC(=N)N)cc1)P(=O)(Oc1ccccc1)Oc1ccccc1 (stereo partly specified) |  | 310 nM | 11 | 90 | 220 | 80 | 9400 | 33000 nM | 37 nM | 3.5 nM | 280 nM | 770 nM |  |  |  |  | 
19 | C[C@H](NC(=O)[C@@H](CO)NS(=O)(=O)c1ccccc1)C(=O)NC(Cc1ccc(NC(=N)N)cc1)P(=O)(Oc1ccccc1)Oc1ccccc1 (stereo partly specified) | 64% | 160 nM | 740 | 60 | 1900 | 1200 |  |  | 1900 nM | 2.6 nM | 3100 nM | 4900 nM |  |  |  |  | 
20 | C[C@H](NC(=O)[C@@H](CO)NC(=O)C1C2CC3CC(C2)CC1C3)C(=O)NC(Cc1ccc(NC(=N)N)cc1)P(=O)(Oc1ccccc1)Oc1ccccc1 (stereo partly specified) | 62% | 160 nM | 600 | 20 | 750 | 1000 |  |  | 5000 nM | 8 nM | 8600 nM | 6000 nM |  |  |  |  | 
21 | C[C@H](NC(=O)[C@@H](CO)NC(=O)OCc1ccccc1)C(=O)NC(Cc1ccc(NC(=N)N)cc1)P(=O)(Oc1ccccc1)Oc1ccccc1 (stereo partly specified) |  | 300 nM | 470 | 70 | 4700 | 1000 |  |  |  |  |  |  |  |  | 43% |  | 
22 | Cc1cccc(C)c1C(=O)N[C@H](CO)C(=O)N[C@@H](C)C(=O)NC(Cc1ccc(NC(=N)N)cc1)P(=O)(Oc1ccccc1)Oc1ccccc1 (stereo partly specified) | 62% | 220 nM | 700 | 40 | 1000 | 600 |  |  | 4200 nM | 6 nM | 3600 nM | 6300 nM |  |  |  |  | 
23 | CC(=O)Nc1ccc(OP(=O)(Oc2ccc(NC(C)=O)cc2)C(Cc2ccc(NC(=N)N)cc2)NC(=O)[C@H](C)NC(=O)[C@@H](CO)NC(=O)OCc2ccccc2)cc1 (stereo partly specified) | 58% | 200 nM | 130 | 30 | 200 | 1000 |  |  |  |  |  |  |  |  |  | 5 | 5
24 | C[C@H](NC(=O)[C@@H](CO)NC(=O)OCc1ccccc1)C(=O)NC(Cc1ccc(N=C(N)N)cc1)P(=O)(Oc1ccccc1)Oc1ccccc1 (stereo partly specified) |  |  |  |  |  |  |  |  | 2000 nM | 4.3 nM | 4600 nM | 20000 nM |  |  |  |  | 
25 | Cc1ccc(C(=O)N[C@H](CO)C(=O)N[C@@H](C)C(=O)NC(Cc2ccc(NC(=N)N)cc2)P(=O)(Oc2ccccc2)Oc2ccccc2)cc1 (stereo partly specified) | 53% | 160 nM | 700 | 23 | 9600 | 2300 |  |  | 5000 nM | 7 nM | 16000 nM | 67000 nM |  |  |  |  | 
26 | C[C@H](NC(=O)[C@@H](CO)NS(=O)(=O)c1cccs1)C(=O)NC(Cc1ccc(N=C(N)N)cc1)P(=O)(Oc1ccccc1)Oc1ccccc1 (stereo partly specified) |  |  |  |  |  |  |  |  | 1540 nM | 1.5 nM | 3400 nM | 4300 nM |  |  |  |  | 
